Measured values: ChEMBL document CHEMBL1124456, “Synthesis and structure-activity relationship of substituted tetrahydro- and hexahydro-1,2-benzisothiazol-3-one 1,1-dioxides and thiadiazinones: potential anxiolytic agents” (J Med Chem, 1989)
One block for each molecule: values may come before it. Activity calls are given as the source filed them. No cut-off for these calls is given here.

Assays:
Rattus norvegicus [1] = organism: Rattus norvegicus; assay: Anti-psychotic activity from the ability to block discrete trial conditioned avoidance response (CAR) of rats.; format: functional
Outline: (§1)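 Discrete-trial conditioned avoidance in male CD rats kept at about 400–450 g body weight. Dosing was ip or po, 30 min before testing, with at least five rats per dose (20 or 40 mg/kg, or a dose range). Computer recorded intertrial, avoidance and escape responses and no-response trials. Avoidance-block trials were taken as % of total trials, with control avoidance set at 100%. AB50 came from a least-squares dose-effect regression line.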

[2] = target: T1, 5-hydroxytryptamine receptor 1A (Rattus norvegicus, UniProt P19327); assay: The inhibition activity of 5-HT1A at 1 uM
T1 sequence (P19327 whole entry): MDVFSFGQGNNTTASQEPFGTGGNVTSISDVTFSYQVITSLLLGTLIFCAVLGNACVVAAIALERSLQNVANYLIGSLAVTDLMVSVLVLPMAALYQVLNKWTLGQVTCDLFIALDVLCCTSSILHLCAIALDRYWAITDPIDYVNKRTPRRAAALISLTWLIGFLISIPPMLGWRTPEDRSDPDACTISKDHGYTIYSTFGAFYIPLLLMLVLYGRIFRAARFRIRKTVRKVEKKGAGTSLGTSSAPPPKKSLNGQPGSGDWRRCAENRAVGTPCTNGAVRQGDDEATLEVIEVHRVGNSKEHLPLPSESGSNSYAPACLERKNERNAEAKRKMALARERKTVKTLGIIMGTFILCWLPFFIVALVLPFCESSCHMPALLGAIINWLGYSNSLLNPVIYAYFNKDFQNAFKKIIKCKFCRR

[3] = Partition coefficient (logP); format: physicochemical; conditions: octanol/water
Rattus norvegicus [4] = assay: Mean total score of In vivo ability (10.0 mg/kg) was to antagonize serotonin syndrome; format: functional
Rattus norvegicus [5] = assay: Mean total score of in vivo ability (8.0 mg/kg) was to elicit serotonin syndrome; format: functional
[6] = target: T1, 5-hydroxytryptamine receptor 1A; assay: In vitro ability to inhibit [3H]8-OH-DPAT binding to 5-HT1A receptor of rat hippocampus and the value ranges from 9 - 12; format: tissue-based
Rattus norvegicus [7] = assay: Compound was tested for antagonism of apomorphine-induced climbing behavior, after intraperitoneal dosing and the value ranges from 0.97 - 11.7; format: functional; conditions: ip
Rattus norvegicus [8] = assay: Compound was tested for antagonism of apomorphine-induced stereotyped behavior, after intraperitoneal dosing.; format: functional; conditions: ip
Outline: (§2)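 High-dose apomorphine-induced stereotyped behavior procedure. Test agents were given ip at doses up to 60 mg/kg.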

Rattus norvegicus [9] = organism: Rattus norvegicus; assay: Anti psychotic activity was evaluated from the ability to block discrete trial conditioned avoidance response (CAR) of rats and the value ranges from 26 - 143; format: functional; outline: as §1
[10] = target: T2, Adrenergic receptor alpha-1 (Rattus norvegicus) (UniProt P15823+P23944+P43140); assay: The percent inhibition of Alpha-1 adrenergic receptor at 1 uM; format: protein assay
D(2) dopamine receptor = D(2) dopamine receptor (Rattus norvegicus, UniProt P61169); assay: In vitro ability to inhibit [3H]spiperone binding to Dopamine receptor D2 of rat limbic structures and the value ranges from 116 - 159.; format: tissue-based, Limbic system
[11] = target: T3, GABA-A receptor; anion channel (Rattus norvegicus) (UniProt O09028+P15431+P18506+P18508+P19969+P20236+P23574+P23576+P28471+P28473+P30191+P62813+P63079+P63138+Q91ZM7+Q9ES14); assay: (§3) Percent inhibition of GABA-A benzodiazepine receptor at 1 uM; format: protein-complex assay
Outline: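 Male Sprague-Dawley rat brain (cerebellum and pons-medulla removed) was homogenized in 0.32 M sucrose to give a 30000g pellet, resuspended in Tris-HCl pH 7.5. Membranes were incubated with 1.5×10^-9 M [³H]diazepam (2.0 mL final) for 30 min at 4 °C, GF/C filtered, washed ice-cold and scintillation counted. Nonspecific binding was taken with 3×10^-6 M cold diazepam. Drug was tested at 1 μM.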

[12] = target: T1, 5-hydroxytryptamine receptor 1A; assay: In vitro ability to inhibit [3H]8-OH-DPAT binding to 5-hydroxytryptamine 1A receptor of rat hippocampus and value ranges from 27 - 42; format: tissue-based
[13] = target: D(2) dopamine receptor (Rattus norvegicus) (UniProt P61169); assay: Inhibition of [3H]-spiperone binding to dopamine receptor D2 of rat limbic structures at 1 uM.; conditions: Limbic system
[14] = target: T4, 5-hydroxytryptamine receptor 1A (Rattus norvegicus) (UniProt P19327); assay: In vitro ability to inhibit [3H]-8-OH-DPAT binding to 5-hydroxytryptamine 1A receptor of rat hippocampus at 1 uM; format: tissue-based
T4 sequence (whole entry): T1 sequence (P19327 whole entry)

[15] = target: D(2) dopamine receptor (Rattus norvegicus) (UniProt P61169); assay: Inhibition of [3H]spiperone binding to Dopamine receptor D2 of rat limbic structures; format: tissue-based; parameters: concentration or dose not given beside the values; conditions: Limbic system, concentration not given here
Rattus norvegicus [16] = organism: Rattus norvegicus; assay: Anti psychotic activity was evaluated from the ability to block discrete trial conditioned avoidance response (CAR) of rats. (95%CI); 39 to 53; format: functional; outline: as §1
[17] = target: T4, 5-hydroxytryptamine receptor 1A (Rattus norvegicus); assay: In vitro ability to inhibit [3H]8-OH-DPAT binding to 5-hydroxytryptamine 1A receptor of rat hippocampus at 1 uM; format: tissue-based
Rattus norvegicus [18] = assay: In vivo ability (10.0 mg/kg) was to antagonize serotonin syndrome in rat; format: functional
Outline: (§4)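 Rat in vivo test adapted from published serotonin syndrome methods. Agents given ip; 5-MeO-DMT at 3.0 mg/kg ip was used to elicit the syndrome. Behaviour rated and reported as mean total score (±SEM).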

[19] = target: Adrenergic receptor beta (Rattus norvegicus) (UniProt P18090+P10608+P26255); assay: Percent inhibition of Beta adrenergic receptor by 1 uM of compound; format: protein assay
[20] = target: T2, Adrenergic receptor alpha-1 (Rattus norvegicus); assay: Percent inhibition of Alpha-1 adrenergic receptor by 1 uM of compound; format: protein assay
[21] = target: T3, GABA-A receptor; anion channel (Rattus norvegicus); assay: as §3; format: protein-complex assay; remark: listed apart in the source
Outline: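 Incubated with 1.5×10^-9 M [³H]diazepam for 30 min at 4 °C, then filtered on GF/C and counted by scintillation. Nonspecific binding defined with 3×10^-6 M unlabelled diazepam.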

Rattus norvegicus [22] = assay: In vivo ability (10.0 mg/kg) was to elicit serotonin syndrome in rat; format: functional; outline: as §4
Rattus norvegicus [23] = organism: Rattus norvegicus; assay: Antipsychotic activity was evaluated from the ability to block discrete trial conditioned avoidance response (CAR) of rats; format: functional
Outline: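 Male CD rats (about 400–450 g) trained in discrete-trial avoidance. Compound given ip or po 30 min before testing, at 20 or 40 mg/kg or over a dose range, with at least five rats per dose. Intertrial, avoidance, escape and no-response trials were recorded. Avoidance block is the percentage of trials without avoidance. AB50 comes from a least-squares dose–effect regression line.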

Rattus norvegicus [24] = assay: Compound was tested for antagonism of apomorphine-induced climbing behavior, after intraperitoneal dosing; 1.29-27.21; format: functional; conditions: ip
[25] = target: T1, 5-hydroxytryptamine receptor 1A; assay: In vitro ability to inhibit [3H]8-OH-DPAT binding to 5-hydroxytryptamine 1A receptor of rat hippocampus and the value ranges from 25 - 84; format: tissue-based
Rattus norvegicus [26] = organism: Rattus norvegicus; assay: Anti psychotic activity was evaluated from the ability to block discrete trial conditioned avoidance response (CAR) of rats and the value ranges from 32-61; format: functional; outline: as §1
[27] = target: T1, 5-hydroxytryptamine receptor 1A; assay: In vitro ability to inhibit [3H]8-OH-DPAT binding to 5-hydroxytryptamine 1A receptor of rat hippocampus and the value ranges from 12 to 17.; format: tissue-based
Rattus norvegicus [28] = assay: Compound was tested for antagonism of apomorphine-induced stereotyped behavior, after intraperitoneal dosing; NA is Inactive; format: functional, organism-based; outline: as §2
Rattus norvegicus [29] = assay: Compound was tested for antagonism of apomorphine-induced climbing behavior, after intraperitoneal dosing; format: functional; conditions: ip

D(2) dopamine receptor (Rattus norvegicus), sequence (P61169 whole entry): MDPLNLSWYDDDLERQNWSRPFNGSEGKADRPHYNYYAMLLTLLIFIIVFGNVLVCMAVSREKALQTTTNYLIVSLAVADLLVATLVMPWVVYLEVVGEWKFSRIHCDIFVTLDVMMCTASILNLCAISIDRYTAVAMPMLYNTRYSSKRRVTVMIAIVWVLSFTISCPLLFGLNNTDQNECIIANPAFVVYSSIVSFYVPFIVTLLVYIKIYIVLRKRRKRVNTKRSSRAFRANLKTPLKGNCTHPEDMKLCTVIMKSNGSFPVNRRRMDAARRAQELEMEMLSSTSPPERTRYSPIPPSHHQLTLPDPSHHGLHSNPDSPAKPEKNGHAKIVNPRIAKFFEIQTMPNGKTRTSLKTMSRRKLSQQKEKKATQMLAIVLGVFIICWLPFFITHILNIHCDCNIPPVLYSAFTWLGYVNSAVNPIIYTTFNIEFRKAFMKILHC
D(2) dopamine receptor, sequence (P61169 whole entry): as above

SMILES: Cl.Cl.Cl.O=C1c2cscc2S(=O)(=O)N1CCCCN1CCN(c2ccc(Cl)nn2)CC1
AB50 (Rattus norvegicus [1]): >40 mg/kg

Ki [2]: 10 nM
logP [3]: 1.92
Ki [6]: 10 nM
inhibition [10]: 54%
Ki (D(2) dopamine receptor): 136 nM
inhibition [11]: 0%
SMILES: Cl.Cl.O=C1C2C3C=CC(C4C=CC43)C2S(=O)(=O)N1CCCCN1CCN(c2ncccn2)CC1 (configuration not stated)
Mean (Rattus norvegicus [4]): 5.1
Mean (Rattus norvegicus [5]): 3.9
ED50 (Rattus norvegicus [7]): 3.38 mg/kg
ED50 (Rattus norvegicus [8]): 32.2 mg/kg
AB50 (Rattus norvegicus [9]): 39 mg/kg

SMILES: Cl.Cl.O=C1c2cscc2S(=O)(=O)N1CCCCN1CCN(c2ncccn2)CC1
AB50 (Rattus norvegicus [1]): >20 mg/kg

Ki [12]: 34 nM
inhibition [13]: 55%
SMILES: Cl.Cl.Cl.O=C1C2C3CCC(O3)C2S(=O)(=O)N1CCCCN1CCN(c2cccc(Cl)c2)CC1 (configuration not stated)
AB50 (Rattus norvegicus [1]): 40 mg/kg

SMILES: Cl.Cl.O=C1C2C3C=CC(C4CC34)C2S(=O)(=O)N1CCCCN1CCN(c2ncccn2)CC1 (configuration not stated)
AB50 (Rattus norvegicus [1]): 40 mg/kg

inhibition [14]: 61%
inhibition [15]: 4%
SMILES: CC1CC(=O)N(CCCCN2CCN(c3cncc(Cl)n3)CC2)S(=O)(=O)N1.Cl.Cl.Cl (configuration not stated)
AB50 (Rattus norvegicus [1]): 32 mg/kg

inhibition [15]: 8%
SMILES: Cl.Cl.O=C1c2ccccc2S(=O)(=O)N1CCCCN1CC2CN(Cc3ccccc3)CC2C1 (configuration not stated)
AB50 (Rattus norvegicus [1]): >40 mg/kg

inhibition [14]: 51%
inhibition [15]: 32%
SMILES: Cl.O=C1C2C3CCC(C3)C2S(=O)(=O)N1CCCCN1CCN(c2cncc(Cl)n2)CC1 (configuration not stated)
AB50 (Rattus norvegicus [16]): 45 mg/kg

inhibition [13]: 56%
inhibition [17]: 8%
SMILES: CC1=C(C)CC2C(C1)C(=O)N(CCCCc1ccncc1)S2(=O)=O.Cl (configuration not stated)
AB50 (Rattus norvegicus [1]): >40 mg/kg

inhibition [15]: 0%
SMILES: Cl.O=C1c2ccccc2S(=O)(=O)N1CCCCN1CCn2cccc2C1
AB50 (Rattus norvegicus [1]): >40 mg/kg

inhibition [14]: 7%
inhibition [15]: 0%
SMILES: Cl.O=C1C2C3CCC(CC3)C2S(=O)(=O)N1CCCCC1CCN(c2cncc(Cl)n2)CC1 (configuration not stated)
AB50 (Rattus norvegicus [1]): >40 mg/kg

SMILES: O=C1CC2(CCCC2)CC(=O)N1CCCCN1CCN(c2ncccn2)CC1 [BUSPIRONE]
Mean (Rattus norvegicus [18]): 6.1
inhibition [19]: 0%
inhibition [20]: 33%
inhibition [21]: 0%
Mean (Rattus norvegicus [22]): 2.9
AB50 (Rattus norvegicus [23]): 32 mg/kg

inhibition [15]: 3%
SMILES: Cl.Cl.Cl.O=C1C2C3C=CC(C3)C2S(=O)(=O)N1CCCCN1CCN(c2ccc(Cl)nn2)CC1 (configuration not stated)
AB50 (Rattus norvegicus [1]): >40 mg/kg

inhibition [14]: 54%
inhibition [15]: 10%
SMILES: Cl.O=C1[C@@H]2C3CCC(O3)[C@@H]2S(=O)(=O)N1CCCCN1CCN(c2cncc(Cl)n2)CC1 (some centres not stated)
AB50 (Rattus norvegicus [1]): 40 mg/kg

inhibition [15]: 98%
Ki [25]: 45 nM
SMILES: Cl.Cl.Cl.O=C1C2C3CCC(C3)C2S(=O)(=O)N1CCCCN1CCN(c2cccc(Cl)c2)CC1 (configuration not stated)
ED50 (Rattus norvegicus [24]): 16 mg/kg
ED50 (Rattus norvegicus [8]): 34 mg/kg
AB50 (Rattus norvegicus [26]): 41 mg/kg

Ki [27]: 15 nM
SMILES: Cl.Cl.O=C1C2C3C=CC(C3)C2S(=O)(=O)N1CCCCN1CCN(c2cccc(C(F)(F)F)c2)CC1 (configuration not stated)
AB50 (Rattus norvegicus [1]): 51 mg/kg

SMILES: CC1CC(=O)N(CCCCN2CCN(c3ncccn3)CC2)S(=O)(=O)N1.Cl (configuration not stated)
AB50 (Rattus norvegicus [1]): 40 mg/kg

SMILES: O=C1c2ccccc2S(=O)(=O)N1CCCCN1CCN(c2ncccn2)CC1 [IPSAPIRONE]
Mean (Rattus norvegicus [18]): 8.4
ED50 (Rattus norvegicus [28]): inactive
ED50 (Rattus norvegicus [29]): 26 mg/kg
Mean (Rattus norvegicus [22]): 2.4
AB50 (Rattus norvegicus [23]): 42 mg/kg
